# Data reported in ChEMBL document CHEMBL3112537, “A novel series of 6-substituted 3-(pyrrolidin-1-ylmethyl)chromen-2-ones as selective monoamine oxidase (MAO) A inhibitors” (Eur J Med Chem, 2014).
# Legend:
# [1] = molecular target: Histamine H1 receptor (Homo sapiens) (UniProt P35367); experiment: Displacement of histamine from human histamine H1 receptor at 1 uM relative to control
# In short: (§1)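 Competition binding run by a contract lab, read as % inhibition of control specific binding at a single test concentration. Radioligand per target: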
# [2] = molecular target: T1, 5-hydroxytryptamine receptor 1A (Homo sapiens) (UniProt P08908); experiment: Displacement of [3H]8-OH-DPAT from human 5-HT1A receptor at 1 uM relative to control; in short: as §1
# T1 sequence (whole entry): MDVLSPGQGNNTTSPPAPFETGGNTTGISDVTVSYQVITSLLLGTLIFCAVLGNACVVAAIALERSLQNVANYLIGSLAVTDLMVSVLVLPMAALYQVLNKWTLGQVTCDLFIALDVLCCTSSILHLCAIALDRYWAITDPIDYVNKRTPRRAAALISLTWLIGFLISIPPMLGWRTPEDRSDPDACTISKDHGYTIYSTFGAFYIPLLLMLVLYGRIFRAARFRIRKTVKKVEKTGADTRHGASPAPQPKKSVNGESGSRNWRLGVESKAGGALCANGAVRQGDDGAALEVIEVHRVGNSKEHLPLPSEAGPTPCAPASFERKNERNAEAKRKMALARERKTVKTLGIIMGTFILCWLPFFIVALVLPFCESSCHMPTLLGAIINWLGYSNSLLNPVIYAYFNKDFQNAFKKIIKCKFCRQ
# [3] = molecular target: 5-hydroxytryptamine receptor 2A (Homo sapiens) (UniProt P28223); experiment: Displacement of [3H]-ketanserin from human 5-HT2A receptor at 1 uM relative to control; in short: as §1
# [4] = molecular target: Adrenergic receptor alpha-1 (Rattus norvegicus) (UniProt P15823+P23944+P43140); experiment: Displacement of [3H]-prazosin from rat alpha-1 adrenergic receptor at 1 uM relative to control; in short: as §1
# [5] = molecular target: Adrenergic receptor alpha-2 (Rattus norvegicus) (UniProt P22086+P19328+P22909); experiment: Displacement of [3H]-RX-821002 from rat alpha-2 adrenergic receptor at 1 uM relative to control; in short: as §1
# [6] = molecular target: Sodium-dependent noradrenaline transporter (Homo sapiens) (UniProt P23975); experiment: Displacement of [3H]-nisoxetin from human norepinephrine transporter at 1 uM relative to control; in short: as §1
# [7] = molecular target: Sodium-dependent dopamine transporter (Homo sapiens) (UniProt Q01959); experiment: Displacement of [3H]BTCP from human dopamine transporter at 1 uM relative to control; in short: as §1
# [8] = molecular target: Sodium-dependent serotonin transporter (Homo sapiens) (UniProt P31645); experiment: Displacement of [3H]-imipramine from human serotonin transporter at 1 uM relative to control; in short: as §1
# Homo sapiens = species on record: Homo sapiens; experiment: Selectivity index, ratio of IC50 for human recombinant MAO-B to IC50 for human recombinant MAO-A
# In short: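 Selectivity index for MAO A = IC50(MAO B)/IC50(MAO A), with both human isoforms assayed against kynuramine substrate.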
# [9] = molecular target: T2, Amine oxidase [flavin-containing] B (Homo sapiens, UniProt P27338); experiment: Inhibition of human recombinant MAO-B assessed as kynuramine oxidation to 4-hydroxyquinoline after 40 mins by LC-MS/MS analysis
# T2 sequence (P27338 whole entry): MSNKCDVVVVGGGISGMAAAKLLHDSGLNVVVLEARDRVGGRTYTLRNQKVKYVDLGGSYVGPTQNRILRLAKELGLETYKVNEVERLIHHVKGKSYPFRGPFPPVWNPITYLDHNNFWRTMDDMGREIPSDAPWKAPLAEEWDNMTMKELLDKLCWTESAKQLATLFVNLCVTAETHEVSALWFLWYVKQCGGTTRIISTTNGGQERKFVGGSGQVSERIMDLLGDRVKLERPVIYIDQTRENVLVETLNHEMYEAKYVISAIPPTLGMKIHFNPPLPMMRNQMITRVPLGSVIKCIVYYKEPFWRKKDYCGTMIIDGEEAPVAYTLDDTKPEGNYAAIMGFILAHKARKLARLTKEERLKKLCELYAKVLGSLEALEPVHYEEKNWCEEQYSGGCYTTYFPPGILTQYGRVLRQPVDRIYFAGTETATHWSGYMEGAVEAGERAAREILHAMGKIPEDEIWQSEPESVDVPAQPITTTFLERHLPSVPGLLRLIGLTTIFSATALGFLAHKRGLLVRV
# In short: (§2)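 Human MAO A and MAO B inhibition using kynuramine as a mixed substrate for both isoforms. IC50 is given as the mean ± SE of duplicate determinations.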
# [10] = molecular target: T3, Amine oxidase [flavin-containing] A (Homo sapiens, UniProt P21397); experiment: Inhibition of human recombinant MAO-A assessed as kynuramine oxidation to 4-hydroxyquinoline after 40 mins by LC-MS/MS analysis; in short: as §2
# T3 sequence (P21397 whole entry): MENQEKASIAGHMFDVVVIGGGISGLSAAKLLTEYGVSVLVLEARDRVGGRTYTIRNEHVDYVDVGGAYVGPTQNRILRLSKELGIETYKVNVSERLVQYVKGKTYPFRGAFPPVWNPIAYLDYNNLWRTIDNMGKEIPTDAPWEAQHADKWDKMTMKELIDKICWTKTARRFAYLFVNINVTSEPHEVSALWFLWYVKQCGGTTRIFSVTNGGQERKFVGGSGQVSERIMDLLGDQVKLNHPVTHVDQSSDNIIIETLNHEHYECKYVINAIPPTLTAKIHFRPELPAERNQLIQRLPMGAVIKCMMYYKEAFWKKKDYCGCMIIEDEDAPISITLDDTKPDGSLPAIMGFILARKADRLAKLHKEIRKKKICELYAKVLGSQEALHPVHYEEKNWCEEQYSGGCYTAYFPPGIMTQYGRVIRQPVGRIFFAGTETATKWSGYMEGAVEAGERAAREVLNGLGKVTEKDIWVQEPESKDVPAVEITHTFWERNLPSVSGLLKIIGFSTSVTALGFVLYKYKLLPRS
# Rattus norvegicus [11] = experiment: In vivo inhibition of MAO-A in Sprague-Dawley rat assessed as 3-methoxytyramine level in brain striatum at 53 umol/kg, sc after 1 hr by HPLC/EC analysis relative to control; assay type: functional; set-up: scale not given: the % may be the effect or the level left
# In short: (§3)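 Freely moving rats were given a subcutaneous dose and sacrificed 1 h later. Striatal DOPAC, 3-MT and 5-HIAA were measured post mortem and expressed as % of saline control (n = 4). Significance was tested by Student's t-test (P < 0.05).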
# Rattus norvegicus [12] = experiment: In vivo inhibition of MAO-A in Sprague-Dawley rat assessed as 3,4-dihydroxyphenylacetic acid level in brain striatum at 53 umol/kg, sc after 1 hr by HPLC/EC analysis relative to control; assay type: functional; set-up: scale not given: the % may be the effect or the level left; in short: as §3
# Rattus norvegicus [13] = experiment: In vivo inhibition of MAO-A in Sprague-Dawley rat assessed as 5-hydroxyindoleacetic acid in brain striatum at 53 umol/kg, sc after 1 hr by HPLC/EC analysis relative to control; assay type: functional; set-up: scale not given: the % may be the effect or the level left; in short: as §3
# [14] = Aqueous solubility of the compound in saline solution; assay type: physicochemical
# Rattus norvegicus [15] = experiment: In vivo inhibition of MAO-A in Sprague-Dawley rat assessed as 3,4-dihydroxyphenylacetic acid level in brain striatum at 100 umol/kg, sc after 1 hr by HPLC/EC analysis relative to control; assay type: functional; set-up: scale not given: the % may be the effect or the level left
# In short: (§4)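 Freely moving rats dosed subcutaneously and sacrificed 1 h later. Striatal DOPAC, 3-MT and 5-HIAA were measured post mortem and expressed as % of saline control (n = 4). Significance was by Student's t-test, P < 0.05.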
# Rattus norvegicus [16] = experiment: In vivo inhibition of MAO-A in Sprague-Dawley rat assessed as 3-methoxytyramine level in brain striatum at 100 umol/kg, sc after 1 hr by HPLC/EC analysis relative to control; assay type: functional; set-up: scale not given: the % may be the effect or the level left; in short: as §4
# [17] = Metabolic stability in rat liver microsomes assessed as compound remaining at 5 uM after 60 mins by LC-MS/MS analysis; assay type: ADME; conditions: read-out: Stability
# In short: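 Incubation with rat liver microsomes, read as % of compound remaining after 60 min.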
# Rattus norvegicus [18] = experiment: In vivo inhibition of MAO-A in Sprague-Dawley rat assessed as 5-hydroxyindoleacetic acid in brain striatum at 100 umol/kg, sc after 1 hr by HPLC/EC analysis relative to control; assay type: functional; set-up: scale not given: the % may be the effect or the level left; in short: as §4
# D(2) dopamine receptor = D(2) dopamine receptor (Homo sapiens, UniProt P14416); experiment: Antagonist activity at dopamine D2 receptor (unknown origin) expressed in HEK cells co-expressing Gqi5 assessed as inhibition of dopamine-induced effect by FLIPR assay; assay type: cell-based, HEK293
# Rattus norvegicus [19] = experiment: In vivo inhibition of MAO-A in Sprague-Dawley rat assessed as 3-methoxytyramine level in brain striatum at 37 umol/kg, sc after 1 hr by HPLC/EC analysis relative to control; assay type: functional; set-up: scale not given: the % may be the effect or the level left; in short: as §4
# Rattus norvegicus [20] = experiment: In vivo inhibition of MAO-A in Sprague-Dawley rat assessed as 5-hydroxyindoleacetic acid in brain striatum at 37 umol/kg, sc after 1 hr by HPLC/EC analysis relative to control; assay type: functional; set-up: scale not given: the % may be the effect or the level left; in short: as §4
# Rattus norvegicus [21] = experiment: In vivo inhibition of MAO-A in Sprague-Dawley rat assessed as 3,4-dihydroxyphenylacetic acid level in brain striatum at 37 umol/kg, sc after 1 hr by HPLC/EC analysis relative to control; assay type: functional; set-up: scale not given: the % may be the effect or the level left; in short: as §4
# Rattus norvegicus [22] = experiment: In vivo inhibition of MAO-A in Sprague-Dawley rat assessed as 3,4-dihydroxyphenylacetic acid level in brain striatum at 80 umol/kg, sc after 1 hr by HPLC/EC analysis relative to control; assay type: functional; set-up: scale not given: the % may be the effect or the level left; in short: as §4
# Rattus norvegicus [23] = experiment: In vivo inhibition of MAO-A in Sprague-Dawley rat assessed as 3-methoxytyramine level in brain striatum at 80 umol/kg, sc after 1 hr by HPLC/EC analysis relative to control; assay type: functional; set-up: scale not given: the % may be the effect or the level left; in short: as §4
# Rattus norvegicus [24] = experiment: In vivo inhibition of MAO-A in Sprague-Dawley rat assessed as 5-hydroxyindoleacetic acid in brain striatum at 80 umol/kg, sc after 1 hr by HPLC/EC analysis relative to control; assay type: functional; set-up: scale not given: the % may be the effect or the level left; in short: as §4
# Chain of D(2) dopamine receptor (P14416 whole entry): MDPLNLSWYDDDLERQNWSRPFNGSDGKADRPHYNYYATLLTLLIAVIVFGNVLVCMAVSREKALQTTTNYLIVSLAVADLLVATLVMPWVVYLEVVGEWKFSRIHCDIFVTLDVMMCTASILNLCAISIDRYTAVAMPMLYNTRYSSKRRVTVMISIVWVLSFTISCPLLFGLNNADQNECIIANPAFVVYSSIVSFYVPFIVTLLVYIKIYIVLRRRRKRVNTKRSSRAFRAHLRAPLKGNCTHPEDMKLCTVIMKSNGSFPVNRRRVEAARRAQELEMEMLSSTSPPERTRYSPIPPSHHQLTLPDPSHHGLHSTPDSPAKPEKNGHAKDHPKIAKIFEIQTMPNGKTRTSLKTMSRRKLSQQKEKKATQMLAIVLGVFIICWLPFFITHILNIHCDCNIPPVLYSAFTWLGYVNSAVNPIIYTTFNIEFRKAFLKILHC
# Chain of 5-hydroxytryptamine receptor 2A (Homo sapiens) (P28223 whole entry): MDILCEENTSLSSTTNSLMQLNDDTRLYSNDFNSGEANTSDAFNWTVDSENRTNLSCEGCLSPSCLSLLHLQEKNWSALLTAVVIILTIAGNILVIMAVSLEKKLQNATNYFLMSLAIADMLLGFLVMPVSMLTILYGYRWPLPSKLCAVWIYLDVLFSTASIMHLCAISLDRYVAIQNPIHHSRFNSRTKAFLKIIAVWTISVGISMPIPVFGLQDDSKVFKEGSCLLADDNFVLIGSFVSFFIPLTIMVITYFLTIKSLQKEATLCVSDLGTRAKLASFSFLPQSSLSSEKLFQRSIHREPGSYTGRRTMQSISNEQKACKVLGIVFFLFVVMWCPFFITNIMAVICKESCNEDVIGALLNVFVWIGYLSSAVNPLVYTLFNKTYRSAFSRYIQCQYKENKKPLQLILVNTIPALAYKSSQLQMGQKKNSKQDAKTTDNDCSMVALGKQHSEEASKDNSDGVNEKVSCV
# Chain of Sodium-dependent noradrenaline transporter (Homo sapiens) (P23975 whole entry): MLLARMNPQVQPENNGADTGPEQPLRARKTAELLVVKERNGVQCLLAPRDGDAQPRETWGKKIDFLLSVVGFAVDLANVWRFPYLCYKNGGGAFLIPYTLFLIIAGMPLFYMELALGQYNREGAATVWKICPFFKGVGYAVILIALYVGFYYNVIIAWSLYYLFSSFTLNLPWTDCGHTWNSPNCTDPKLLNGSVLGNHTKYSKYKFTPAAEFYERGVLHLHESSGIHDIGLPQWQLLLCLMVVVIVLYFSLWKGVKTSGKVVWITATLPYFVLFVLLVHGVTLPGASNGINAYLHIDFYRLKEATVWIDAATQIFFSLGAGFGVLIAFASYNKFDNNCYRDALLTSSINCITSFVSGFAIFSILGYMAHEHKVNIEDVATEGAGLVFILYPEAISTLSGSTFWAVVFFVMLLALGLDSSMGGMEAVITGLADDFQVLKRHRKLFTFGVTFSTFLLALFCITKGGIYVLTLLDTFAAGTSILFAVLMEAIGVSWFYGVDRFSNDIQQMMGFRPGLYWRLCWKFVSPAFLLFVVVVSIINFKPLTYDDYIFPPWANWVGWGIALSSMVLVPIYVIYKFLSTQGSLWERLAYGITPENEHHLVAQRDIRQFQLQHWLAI
# Chain of Sodium-dependent serotonin transporter (Homo sapiens) (P31645 whole entry, looked up): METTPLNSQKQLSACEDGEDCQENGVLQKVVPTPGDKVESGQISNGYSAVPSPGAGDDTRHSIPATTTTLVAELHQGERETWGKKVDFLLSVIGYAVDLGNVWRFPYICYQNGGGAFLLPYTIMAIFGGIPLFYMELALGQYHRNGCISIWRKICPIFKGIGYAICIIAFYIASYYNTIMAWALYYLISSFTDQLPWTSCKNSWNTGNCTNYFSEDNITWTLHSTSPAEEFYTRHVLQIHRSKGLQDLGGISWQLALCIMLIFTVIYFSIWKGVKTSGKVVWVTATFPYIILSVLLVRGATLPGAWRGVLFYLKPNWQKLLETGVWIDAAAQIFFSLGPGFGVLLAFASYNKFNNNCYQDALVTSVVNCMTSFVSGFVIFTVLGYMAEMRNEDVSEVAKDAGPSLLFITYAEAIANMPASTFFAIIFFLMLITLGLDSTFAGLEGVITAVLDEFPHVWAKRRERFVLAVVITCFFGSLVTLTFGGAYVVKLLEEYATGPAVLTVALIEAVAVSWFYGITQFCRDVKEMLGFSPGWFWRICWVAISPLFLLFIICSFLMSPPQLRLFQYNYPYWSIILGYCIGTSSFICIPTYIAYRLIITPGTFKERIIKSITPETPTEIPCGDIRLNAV
# Chain of Sodium-dependent dopamine transporter (Homo sapiens) (Q01959 whole entry): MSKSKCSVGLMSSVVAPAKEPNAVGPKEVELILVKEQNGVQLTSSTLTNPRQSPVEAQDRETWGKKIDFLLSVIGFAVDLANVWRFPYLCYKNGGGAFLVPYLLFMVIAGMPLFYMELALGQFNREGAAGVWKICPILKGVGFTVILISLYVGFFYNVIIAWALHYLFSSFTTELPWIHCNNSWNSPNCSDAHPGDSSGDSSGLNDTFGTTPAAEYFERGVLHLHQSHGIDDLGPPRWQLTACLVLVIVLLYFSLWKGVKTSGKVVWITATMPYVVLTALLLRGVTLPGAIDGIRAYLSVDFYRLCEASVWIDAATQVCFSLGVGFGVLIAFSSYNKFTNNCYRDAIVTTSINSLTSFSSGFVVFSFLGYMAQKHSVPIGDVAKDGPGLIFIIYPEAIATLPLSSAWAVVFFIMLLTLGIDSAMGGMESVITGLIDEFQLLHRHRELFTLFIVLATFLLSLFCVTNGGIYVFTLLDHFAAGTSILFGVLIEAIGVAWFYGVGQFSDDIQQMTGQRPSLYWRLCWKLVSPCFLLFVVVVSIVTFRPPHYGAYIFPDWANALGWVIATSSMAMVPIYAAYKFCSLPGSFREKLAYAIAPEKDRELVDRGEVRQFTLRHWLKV
# Chain of Histamine H1 receptor (Homo sapiens) (P35367 whole entry): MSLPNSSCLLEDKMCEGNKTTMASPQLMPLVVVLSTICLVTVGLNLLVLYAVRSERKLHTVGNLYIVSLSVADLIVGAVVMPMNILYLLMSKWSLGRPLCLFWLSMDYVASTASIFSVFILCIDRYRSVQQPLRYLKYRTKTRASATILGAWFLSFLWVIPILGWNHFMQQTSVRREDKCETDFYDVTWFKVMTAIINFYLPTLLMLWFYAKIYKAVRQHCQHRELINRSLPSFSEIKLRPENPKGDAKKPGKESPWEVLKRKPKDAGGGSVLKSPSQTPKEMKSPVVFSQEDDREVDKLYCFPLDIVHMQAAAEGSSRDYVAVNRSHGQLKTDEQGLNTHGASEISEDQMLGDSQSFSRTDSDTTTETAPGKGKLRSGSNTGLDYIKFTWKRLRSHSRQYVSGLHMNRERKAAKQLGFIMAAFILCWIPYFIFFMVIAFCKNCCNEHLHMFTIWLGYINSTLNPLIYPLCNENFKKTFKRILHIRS
smiles,measurement,setting,value
O=c1oc2ccc(C(F)(F)F)cc2cc1CN1CCCC1,inhibition,[1],4%
same,inhibition,[2],8%
same,inhibition,[3],20%
same,inhibition,[4],4%
same,inhibition,[5],20%
same,inhibition,[6],1%
same,inhibition,[7],8%
same,inhibition,[8],-4%
same,Ratio IC50,Homo sapiens,> 11.8
O=c1oc2ccc(OCc3ccccc3)cc2cc1CN1CCCC1,IC50,[9],> 100 µM
same,IC50,[10],> 100 µM
C#CCN(C)[C@H](C)Cc1ccccc1 [SELEGILINE],Activity,Rattus norvegicus [11],146%
same,Activity,Rattus norvegicus [12],36%
same,Activity,Rattus norvegicus [13],96%
COc1ccc2oc(=O)c(CN3CCCC3)cc2c1.Cl,solubility,[14],> 5000 µg/mL
O=c1oc2ccccc2cc1CN1CCCC1,Activity,Rattus norvegicus [15],58%
same,Activity,Rattus norvegicus [16],164%
same,IC50,[9],> 100 µM
same,IC50,[10],6.32 µM
same,"remaining at 1 h, 5 µM",[17],< 5%
same,Activity,Rattus norvegicus [18],106%
COc1ccc2oc(=O)c(CN3CCCC3)cc2c1,Activity,Rattus norvegicus [15],65%
same,Activity,Rattus norvegicus [16],129%
same,IC50,[9],> 100 µM
same,IC50,[10],4.48 µM
same,IC50,D(2) dopamine receptor,> 30 µM
same,Activity,Rattus norvegicus [18],90%
O=C(NCCN1CCOCC1)c1ccc(Cl)cc1 [MOCLOBEMIDE],Activity,Rattus norvegicus [19],398%
same,Activity,Rattus norvegicus [20],80%
same,Activity,Rattus norvegicus [21],18%
O=c1oc2ccc(O)cc2cc1CN1CCCC1 [listing 1 of 2 here],Activity,Rattus norvegicus [22],47%
same,Activity,Rattus norvegicus [23],126%
same,Activity,Rattus norvegicus [24],86%
same,IC50,[9],> 100 µM
same,IC50,[10],1.46 µM
N[C@@H]1C[C@H]1c1ccccc1.N[C@H]1C[C@@H]1c1ccccc1,Ratio IC50,Homo sapiens,1
O=c1oc2ccc(O)cc2cc1CN1CCCC1 [listing 2 of 2 here],Ratio IC50,Homo sapiens,> 68
Cl.O=c1oc2ccc([N+](=O)[O-])cc2cc1CN1CCCC1,solubility,[14],> 5000 µg/mL
CCCNCc1cc2ccccc2oc1=O,Activity,Rattus norvegicus [15],70%
same,Activity,Rattus norvegicus [16],89%
same,IC50,[9],62.3 µM
same,IC50,[10],17.1 µM
same,"remaining at 1 h, 5 µM",[17],0%
same,IC50,D(2) dopamine receptor,> 30 µM
same,Activity,Rattus norvegicus [18],116%
CCCOc1ccc2oc(=O)c(CN3CCCC3)cc2c1,IC50,[9],22.3 µM
same,IC50,[10],2.16 µM
same,Ratio IC50,Homo sapiens,10.3
